Assay results published in article PMC9532374 (Cancer research, 2022).

Assays:
PAD = PAD (Mus musculus, UniProt Q9Z183); test: PAD activity assay in BM neutrophils of tumor-bearing mice; format: cell-based; settings: BM Ly6G+ cells pretreated for 2h with GSK484
Outline: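 Bone marrow Ly6G+ cells (MACS) from tumor-free or tumor-bearing mice were pretreated for 2 h with inhibitor. Cells were lysed at 1×10^8 cells/mL and lysates incubated with 10 mM BAEE for 30 min at 37°C. Colour reagent (acids, ammonium iron sulfate, DAMO, thiosemicarbazide) was added, samples heated at 95–100°C for 15 min, and absorbance read at 540 nm.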

Mouse HPC = test: HPC differentiation in vitro with GM-CSF with or without LLC TES; format: cell-based; settings: 10 μM; presence or absence of TES; 5 days of culture
Outline: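 Bone marrow HPC from WT or PAD4 KO mice were lineage-depleted and differentiated in RPMI with GM-CSF (20 ng/mL), with or without 25% LLC explant supernatant and with or without 10 μM test compound, for 5 days. Proportion and absolute number of Ly6G+ cells were determined by flow cytometry in Aqua-negative cells.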

Ly6G+ cells = test: Suppression assay with Ly6G+ cells generated from HPC in the presence of TES; format: cell-based, mouse
mouse neutrophils = test: Viability / toxicity in mouse neutrophils; format: cell-based
BM neutrophils = test: Transwell chemotaxis of mouse neutrophils toward CXCL1; format: cell-based
Outline: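 Bone marrow Ly6G+ neutrophils were MACS-isolated (>95% pure) and pre-incubated with 10 μM test compound for 2 h. They were placed in a 3 μm Transwell, 0.1 × 10^6 cells on top, with CXCL1 in Advanced RPMI below. After 1 h at 37°C, migrated cells were counted. Spontaneously migrating cells were subtracted.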

CXCR2 [1] = test: CXCR2 surface expression on neutrophils differentiated in vitro from HPC; format: cell-based, mouse; settings: 10 μM
Outline: (§1)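 Bone marrow hematopoietic progenitors were lineage-depleted and cultured in RPMI with GM-CSF (20 ng/mL), with or without 25% LLC tumor explant supernatant and with or without 10 μM test compound. The supernatant came from ~1.5 cm tumors, minced, incubated overnight at 37°C and 0.22 μm filtered. Surface CXCR2/CXCR4 was measured by flow cytometry.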

CXCR4 [2] = test: CXCR4 surface expression on neutrophils differentiated in vitro from HPC; format: cell-based, mouse; settings: 10 μM
Outline: as §1

CXCR2 [3] = test: CXCR2 expression in human PB neutrophils; format: cell-based
Outline: (§2)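 Peripheral blood neutrophils came from healthy donors or cancer patients. They were collected at the Histopaque 1.077/1.119 interphase after double-density gradient centrifugation, followed by RBC lysis, with CD15 staining to confirm purity. Cells were exposed to 10 μM test compound for 1–4 h. Receptor mRNA was measured by SYBR Green qPCR normalized to β-actin, and surface level by flow cytometry.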

CXCR4 [4] = test: CXCR4 expression in human PB neutrophils; format: cell-based
Outline: as §2

human neutrophils [5] = test: Viability of human neutrophils; format: cell-based; settings: four-hour treatment, 10 μM
human neutrophils [6] = test: Chemotaxis of human neutrophils toward IL-8; format: cell-based; settings: 10 μM for 4h
Outline: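 Human neutrophils were treated with 10 μM test compound for 4 h. They were then placed in a 3 μm pore Transwell, 0.1 × 10^6 cells in Advanced RPMI in the insert, with chemoattractant in medium below. After 1 h at 37°C and 5% CO2, migrated cells in the bottom well were counted.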

T cells = test: T cell proliferation, human PB MNC stimulated with CD3/CD28 Dynabeads; format: cell-based; settings: 10 μM pre-treatment 2h; healthy donors or cancer patients; 72h
Outline: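 Peripheral blood mononuclear cells (Ficoll-Paque; healthy donors or multiple myeloma patients) were labeled with CellTrace Far Red. Cells were pre-treated for 2 h with 10 μM test compound or DMSO vehicle and stimulated with CD3/CD28 Dynabeads for 72 h. Dye dilution was read by flow cytometry in gated CD4+ and CD8+ T cells.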

CD4+ T cells = test: IFN-γ production by human T cells; format: cell-based; settings: 10 μM pre-treatment; 5h stimulation
Outline: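 Peripheral blood mononuclear cells from healthy donors or multiple myeloma patients were Ficoll-Paque isolated. Cells were pre-treated with 10 μM test compound or DMSO vehicle, then stimulated for 5 h with a cell stimulation cocktail with or without protein transport inhibitors. IFN-γ and IL-2 were measured by flow cytometry in gated CD4+ and CD8+ T cells.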

histone H3 = test: PMA-induced citrullination of histone H3 in mouse neutrophils; format: cell-based; settings: in vitro
[7] = Pharmacokinetic study in mice, oral; format: in vivo, Balb/c male mice; settings: 10 mg/kg via oral gavage
Outline: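 Male Balb/c mice (6–8 weeks, 22–25 g) received 10 mg/kg test compound by oral gavage, as a suspension in Tween-80 and 0.5% methyl cellulose. Sparse blood sampling (~100 μL; three mice per point) was done at 0.25–24 h into K2EDTA tubes. Plasma was separated by centrifugation at 10,000 rpm for 5 min at 4°C.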

LL2 = test: Viability of LL2 tumor cell line in vitro; format: cell-based, mouse
B16F10 = test: Viability of B16F10 tumor cell line in vitro; format: cell-based, mouse
CXCR2 [8] = test: CXCR2 expression on neutrophils treated with JBI-589 in vitro; format: cell-based
LL2 tumors = test: LL2 tumor model in mice; format: in vivo, mouse
B16F10 tumors = test: B16F10 tumor model in mice; format: in vivo, mouse; settings: B16F10-bearing mice; 50 mg/kg b.i.d., daily, oral gavage
Outline: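 Male and female mice, 6–8 weeks old, were given 0.3× 10^6 B16F10 cells s.c. into the right flank. Cells were grown in DMEM with 10% FBS and were Mycoplasma-negative. Test compound was given by oral gavage. Read-out was the kinetics of primary tumor growth.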

CXCR2 [9] = test: CXCR2 surface expression on Ly6G+ cells from treated LL2-bearing mice; format: in vivo, mouse; settings: JBI-589 treated LL2-bearing mice
Outline: (§3)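 LL2 cells (0.3× 10^6) were injected s.c. into the right flank. Mice received test compound at 50 mg/kg b.i.d. daily by oral gavage. Cells were Fc-blocked for 10 min, then antibody-stained for 20 min on ice with Live/Dead Aqua. Surface receptor was measured by flow cytometry on CD45+CD11b+Ly6G+ cells.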

CXCR4 [10] = test: CXCR4 surface expression on Ly6G+ cells from treated LL2-bearing mice; format: in vivo, mouse; settings: JBI-589 treated LL2-bearing mice
Outline: as §3

[11] = test system: BM and spleen neutrophils; format: in vivo, mouse; settings: neutrophils from JBI-589-treated LL2-bearing mice re-stimulated in vitro with LL2 cell supernatant
M-MDSC, TAMs = test: Gene expression in spleen M-MDSC or TAMs treated in vitro; format: cell-based, mouse; settings: in vitro treatment of spleen M-MDSC or TAMs from LL2-bearing mice
M-MDSC, TAM, PMN-MDSC = test: Suppression assay with myeloid cells isolated from treated mice; format: in vivo, mouse; settings: cells from JBI-589-treated mice
[12] = 10 μM for 4h, healthy donors and cancer patients, flow cytometry

PAD, sequence (Q9Z183 whole entry): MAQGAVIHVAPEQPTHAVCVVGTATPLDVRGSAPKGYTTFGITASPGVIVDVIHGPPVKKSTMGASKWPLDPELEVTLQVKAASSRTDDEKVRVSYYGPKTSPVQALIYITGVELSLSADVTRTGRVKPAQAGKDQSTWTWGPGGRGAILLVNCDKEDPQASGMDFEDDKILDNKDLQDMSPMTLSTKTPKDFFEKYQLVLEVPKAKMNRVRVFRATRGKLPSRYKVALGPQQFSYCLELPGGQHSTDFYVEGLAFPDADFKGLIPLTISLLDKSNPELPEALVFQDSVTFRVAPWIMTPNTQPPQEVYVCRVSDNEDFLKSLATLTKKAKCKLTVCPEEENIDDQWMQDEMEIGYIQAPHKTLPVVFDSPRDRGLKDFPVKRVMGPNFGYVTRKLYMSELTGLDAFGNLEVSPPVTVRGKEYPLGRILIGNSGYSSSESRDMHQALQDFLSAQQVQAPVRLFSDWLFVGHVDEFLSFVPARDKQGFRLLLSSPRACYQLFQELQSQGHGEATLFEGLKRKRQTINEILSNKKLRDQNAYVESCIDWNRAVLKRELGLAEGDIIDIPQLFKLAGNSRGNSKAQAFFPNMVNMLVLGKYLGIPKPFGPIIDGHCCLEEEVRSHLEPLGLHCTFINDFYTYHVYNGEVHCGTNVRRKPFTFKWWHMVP

COc1cc(C(=O)N2CC[C@@H](O)[C@@H](N)C2)cc2nc(-c3cc4ccccc4n3CC3CC3)n(C)c12 [GSK484]
tumor-induced up-regulation of PAD activity in PMN (PAD): completely abrogated | HPC differentiation (proportion and absolute number of Ly6G+ cells) (Mouse HPC): had no effect | immune suppressive activity of Ly6G+ cells generated in the presence of TES (Ly6G+ cells; inhibitor present during HPC differentiation): did not abrogate | viability of neutrophils (mouse neutrophils; mouse neutrophils): did not affect | CXCL1-induced chemotaxis of neutrophils (BM neutrophils; BM neutrophils pre-incubated with 10 μM for 2h): reduced | up-regulation of CXCR2 in the presence of TES (CXCR2 [1]; with LLC TES): abrogated up-regulation of CXCR2 | baseline CXCR2 expression (CXCR2 [1]; without TES): reduced baseline CXCR2 expression | CXCR4 expression in the presence of TES (CXCR4 [2]; with LLC TES): reduced its expression in the presence of TES | CXCR4 expression in control (CXCR4 [2]; without TES): slightly decreased | CXCR2 receptor expression in neutrophils (CXCR2 [3]; [12]): dramatically reduced | CXCR2 receptor (surface) level (CXCR2 [3]; 4h after treatment, 10 μM, HD neutrophils, time course): significant downregulation | surface level of CXCR2 protein (CXCR2 [3]; one-hour treatment, 10 μM, HD neutrophils): not affecting | CXCR2 gene expression (CXCR2 [3]; one-hour treatment, 10 μM, HD neutrophils, qPCR): significantly downregulated | gene or protein expression of CXCR4 (CXCR4 [4]; 10 μM for 1–4h, HD neutrophils): did not affect | neutrophil CXCR4 receptor expression (CXCR4 [4]; [12]): did not affect expression | viability of neutrophils (human neutrophils [5]): did not affect viability | chemotaxis of neutrophils toward IL-8 (human neutrophils [6]): decreased chemotaxis | T cell proliferation (T cells): slightly decreased | IFN-γ production by CD4+ T cells (CD4+ T cells): reduced IFN-γ production

Cc1c(-c2cc3ccccc3n2Cc2ccc(F)cc2)nc2cc(C(=O)N3CCC[C@@H](N)C3)ccn12 [JBI-589, (R)-(3-aminopiperidin-1-yl)(2-(1-(4-fluorobenzyl)-1H-indol-2-yl)-3-methylimidazo[1,2-a]pyridin-7-yl)methanone]
suppressive activity of Ly6G+ cells generated in vitro from HPC in the presence of TES (Ly6G+ cells; JBI-589): no effect | toxicity in mouse neutrophils (mouse neutrophils; in vitro, JBI-589): without noticeable toxicity | CXCL1-induced migration of neutrophils (BM neutrophils; in vitro, JBI-589): reduced | PMA-induced citrullination of histone H3 (histone H3): inhibited PMA-induced citrullination of histone H3 in mouse neutrophils in a dose-dependent manner | oral bioavailability [7]: excellent oral bioavailability | viability of LL2 tumor cell line (LL2): No effect | viability of B16F10 tumor cell line (B16F10): No effect | CXCR2 expression on neutrophil (CXCR2 [8]): significantly downregulated | infiltration of tumor tissues with activated CD8+ and CD4+ T cells (LL2 tumors; LL2-bearing mice): increased infiltration | frequency of LSK, GMP, CMP and MEP and their proliferation in spleens (LL2 tumors; LL2-bearing mice, treated vs control): No differences | primary tumor growth (LL2 tumors; LL2-bearing mice, 50 mg/kg, twice a day, daily, oral gavage): markedly reduced | lung metastatic lesions (LL2 tumors; LL2-bearing mice, IVIS): almost undetectable | inhibition of primary tumor growth by ICB on addition of JBI-589 (LL2 tumors; LL2-bearing mice, JBI-589 50 mg/kg b.i.d. plus anti-CTLA-4 and anti-PD-1 antibodies): significantly enhanced | presence of tumor-associated neutrophils (LL2 tumors; LL2-bearing mice, flow cytometry): significant decrease | cellularity of the BM (LL2 tumors; mouse, in vivo): did not affect | primary tumor growth (B16F10 tumors): markedly reduced | CXCR2 receptor expression in Ly6G+ cells (CXCR2 [9]): significant down-regulation | CXCR4 receptor expression in Ly6G+ cells (CXCR4 [10]): but not CXCR4 | NET formation by BM and spleen neutrophils [11]: unable to produce NETs | expression of genes encoding soluble factors involved in pro-tumorigenic effect (M-MDSC, TAMs): did not affect | suppressive activity of M-MDSC, TAM and PMN-MDSC (M-MDSC, TAM, PMN-MDSC): did not affect suppressive activity
